Test results taken from ChEMBL document CHEMBL1150854, “New prenylated bi- and tricyclic phloroglucinol derivatives from Hypericum papuanum” (J Nat Prod, 2001).
In brackets after ≈: the same amount, converted by molar mass. One block for each molecule: values may come before it. Activity calls are given as the source filed them. The rule behind the calls is not given here.

Tests used:
[1] = system: Staphylococcus epidermidis; experiment: Antibacterial activity against Staphylococcus epidermidis ATCC 12228 by doubling dilution method; assay type: functional
Outline: (§1)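 Doubling (twofold) broth dilution of pure compounds, modified from an earlier published procedure. Gram-positive strains: B. cereus ATCC 10702, S. epidermidis ATCC 12228, M. luteus ATCC 9341. Read-out is MIC in μg/mL. Chloramphenicol served as positive control.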

[2] = system: KB; experiment: Cytotoxicity against human KB cells; assay type: functional, cell-based
Outline: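 KB cells (ATCC CCL 17, human nasopharyngeal carcinoma), run by the method of earlier published work. Each test done at least in triplicate. Value given as IC50 in μg/mL. Podophyllotoxin served as positive control.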

[3] = system: Bacillus cereus; experiment: Antibacterial activity against Bacillus cereus ATCC 10702 by doubling dilution method; assay type: functional; outline: as §1
[4] = system: Micrococcus luteus; experiment: Antibacterial activity against Micrococcus luteus ATCC 9341 by doubling dilution method; assay type: functional; outline: as §1
[5] = Homo sapiens, KB, read-out: IC50
[6] = Bacillus cereus, ATCC 10702, read-out: MIC
[7] = Staphylococcus epidermidis, ATCC 12228, read-out: MIC

SMILES: CC(C)=CCC1(C)C(=O)C(C(=O)C(C)C)=C(O)C2=C1OC(C)(C)C=C2 (stereo in doubt; 7)
Activity [1]: inactive

SMILES: CC(C)=CCC1(C)C(=O)C(C(=O)C(C)C)=C(O)C2=C1OC(C)(C)C=C2 (stereo in doubt; 7) [HYPERGUINONE B]
IC50 ([2]; kb): 13 µg/mL (≈ 37.7 µM)
MIC [3]: 32 µg/mL (≈ 92.9 µM)

SMILES: CC(C)=CC[C@@H]1C[C@@]2(C)C(=O)[C@](CC=C(C)C)(C(=O)C(C(=O)C(C)C)=C2O)C1(C)C (stereo in doubt; 8)
IC50 ([2]; kb): 3.2 µg/mL (≈ 7.72 µM)
MIC [1, 7]: 8 µg/mL (≈ 19.3 µM)
MIC [3, 6]: 8 µg/mL (≈ 19.3 µM)
MIC [4]: 16 µg/mL (≈ 38.6 µM)

SMILES: CCC(=O)C1=C(O)C2=C(OC(C)(C)C=C2)C(C)(CC=C(C)C)C1=O (stereo in doubt; 6a) [HYPERGUINONE A]
MIC [1, 7]: 32 µg/mL (≈ 96.8 µM)
MIC [3, 6]: 32 µg/mL (≈ 96.8 µM)

SMILES: COc1cc([C@@H]2c3cc4c(cc3[C@H](O)[C@H]3COC(=O)[C@H]23)OCO4)cc(OC)c1OC [PODOFILOX]
IC50 [2, 5]: 0.006 µg/mL (≈ 0.0145 µM)

SMILES: CC(C)=CCC1(C)C(=O)C(C(=O)C(C)C)=C(O)C2=C1OC(C)(C)C=C2 (stereo in doubt; 7a)
Activity [1]: inactive

SMILES: O=C(N[C@H](CO)[C@H](O)c1ccc([N+](=O)[O-])cc1)C(Cl)Cl [CHLORAMPHENICOL]
MIC [1, 7]: 4 µg/mL (≈ 12.4 µM)
MIC [3, 6]: 2 µg/mL (≈ 6.19 µM)
MIC [4]: 2 µg/mL (≈ 6.19 µM)

SMILES: CCC(=O)C1=C(O)C2=C(OC(C)(C)C=C2)C(C)(CC=C(C)C)C1=O (stereo in doubt; 6) [HYPERGUINONE A]
MIC [1]: 32 µg/mL (≈ 96.8 µM)
MIC [3]: 32 µg/mL (≈ 96.8 µM)

Further lines, with some results ahead:

MIC [3, 6]: 32 µg/mL (≈ 92.9 µM)
SMILES: CC(C)=CCC1(C)C(=O)C(C(=O)C(C)C)=C(O)C2=C1OC(C)(C)C=C2 (stereo in doubt; 7a) [HYPERGUINONE B]
IC50 [2, 5]: 13 µg/mL (≈ 37.7 µM)

MIC [3, 6]: 64 µg/mL (≈ 155 µM)
SMILES: CC(C)=CC[C@@H]1C[C@]2(C)C(=O)[C@@](C(=O)C(C)C)(C(=O)C3=C2OC(C)(C)C=C3)C1(C)C [PAPUAFORIN A]
IC50 [2, 5]: 7.5 µg/mL (≈ 18.2 µM)
Activity [1]: inactive

MIC [3, 6]: 64 µg/mL (≈ 150 µM)
MIC [4]: 32 µg/mL (≈ 75 µM)
SMILES: CCC(C)C(=O)[C@]12C(=O)C3=C(OC(C)(C)C=C3)[C@](C)(C[C@@H](CC=C(C)C)C1(C)C)C2=O (stereo partly specified) [PAPUAFORIN C]
IC50 [2, 5]: 4.9 µg/mL (≈ 11.5 µM)
Activity [1]: inactive

MIC [1, 7]: 32 µg/mL (≈ 66.6 µM)
MIC [3, 6]: 64 µg/mL (≈ 133 µM)
SMILES: CC(C)=CCC[C@@]1(C)[C@H](CC=C(C)C)C[C@]2(C)C(=O)[C@@]1(C(=O)C(C)C)C(=O)C1=C2OC(C)(C)C=C1 [PAPUAFORIN E]
IC50 [2, 5]: 5.6 µg/mL (≈ 11.6 µM)

MIC [3, 6]: 128 µg/mL (≈ 259 µM)
SMILES: CCC(C)C(=O)[C@]12C(=O)C3=C(OC(C)(C)C=C3)[C@](C)(C[C@@H](CC=C(C)C)[C@]1(C)CCC=C(C)C)C2=O (stereo partly specified) [PAPUAFORIN D]
IC50 [2, 5]: 6.6 µg/mL (≈ 13.3 µM)
Activity [1]: inactive
